Source: ChEMBL document CHEMBL4715707, “Allosteric Indole Amide Inhibitors of p97: Identification of a Novel Probe of the Ubiquitin Pathway” (ACS Med Chem Lett, 2016)
Converted amounts (≈) assume the structure as drawn. Blank lines part the entries; values can stand above or below the compound they belong to. The source made the active and inactive calls. The rule behind the calls is not given here.

Assays:
[1] = biological target: T1, Transitional endoplasmic reticulum ATPase (Homo sapiens, UniProt P55072); assay: Inhibition of recombinant human full length Avi-tagged p97 (1 to 806 residues) expressed in Escherichia coli Rosetta 2(DE3) using 100 uM ATP as substrate incubated for 90 mins by ADP-glo assay
Summary of the method: (§1)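 ADP-Glo luminescent detection of ADP formed by wild-type p97 ATPase. Enzyme was 20 nM WT p97 (indole amide series) or 10 nM (pyridine indole amide series), with ATP at 20 or 100 μM. n is the number of independent replicates, each run in duplicate or triplicate.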
Target sequence in this assay (P55072 whole entry, the tested form may be a part): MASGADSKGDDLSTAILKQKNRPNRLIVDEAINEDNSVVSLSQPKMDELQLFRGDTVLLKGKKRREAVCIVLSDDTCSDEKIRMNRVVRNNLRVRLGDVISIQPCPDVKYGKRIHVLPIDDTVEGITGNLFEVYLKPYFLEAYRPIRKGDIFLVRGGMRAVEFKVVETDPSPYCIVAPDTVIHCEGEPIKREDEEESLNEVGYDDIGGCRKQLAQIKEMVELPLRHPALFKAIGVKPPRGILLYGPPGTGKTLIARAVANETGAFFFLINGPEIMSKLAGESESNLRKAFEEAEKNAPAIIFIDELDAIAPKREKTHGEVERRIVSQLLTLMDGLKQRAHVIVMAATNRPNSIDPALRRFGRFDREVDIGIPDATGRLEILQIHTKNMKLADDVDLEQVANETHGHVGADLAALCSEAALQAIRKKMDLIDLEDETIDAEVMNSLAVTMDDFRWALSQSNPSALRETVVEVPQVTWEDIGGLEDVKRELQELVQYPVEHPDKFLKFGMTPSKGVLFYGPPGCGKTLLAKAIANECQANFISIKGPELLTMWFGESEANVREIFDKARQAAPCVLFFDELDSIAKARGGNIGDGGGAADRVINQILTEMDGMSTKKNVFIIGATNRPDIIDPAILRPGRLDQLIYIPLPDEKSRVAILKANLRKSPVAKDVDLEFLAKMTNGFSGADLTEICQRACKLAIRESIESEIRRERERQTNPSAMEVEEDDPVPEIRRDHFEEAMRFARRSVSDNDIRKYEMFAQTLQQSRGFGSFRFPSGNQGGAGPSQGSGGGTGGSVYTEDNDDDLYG

[2] = biological target: T1, Transitional endoplasmic reticulum ATPase; assay: Inhibition of recombinant human full length Avi-tagged p97 (1 to 806 residues) expressed in Escherichia coli Rosetta 2(DE3) using 20 uM ATP as substrate incubated for 90 mins by ADP-glo assay; summary of the method: as §1
Target sequence in this assay (P55072 whole entry, the tested form may be a part): as above

[3] = biological target: T1, Transitional endoplasmic reticulum ATPase; assay: Binding affinity to recombinant human full length C-terminal Avi-tagged p97 D2 domain (461 to 806 residues) expressed in Escherichia coli Rosetta 2(DE3) assessed as binding constant by SPR analysis
Target sequence in this assay (P55072 2-806 limits assumed): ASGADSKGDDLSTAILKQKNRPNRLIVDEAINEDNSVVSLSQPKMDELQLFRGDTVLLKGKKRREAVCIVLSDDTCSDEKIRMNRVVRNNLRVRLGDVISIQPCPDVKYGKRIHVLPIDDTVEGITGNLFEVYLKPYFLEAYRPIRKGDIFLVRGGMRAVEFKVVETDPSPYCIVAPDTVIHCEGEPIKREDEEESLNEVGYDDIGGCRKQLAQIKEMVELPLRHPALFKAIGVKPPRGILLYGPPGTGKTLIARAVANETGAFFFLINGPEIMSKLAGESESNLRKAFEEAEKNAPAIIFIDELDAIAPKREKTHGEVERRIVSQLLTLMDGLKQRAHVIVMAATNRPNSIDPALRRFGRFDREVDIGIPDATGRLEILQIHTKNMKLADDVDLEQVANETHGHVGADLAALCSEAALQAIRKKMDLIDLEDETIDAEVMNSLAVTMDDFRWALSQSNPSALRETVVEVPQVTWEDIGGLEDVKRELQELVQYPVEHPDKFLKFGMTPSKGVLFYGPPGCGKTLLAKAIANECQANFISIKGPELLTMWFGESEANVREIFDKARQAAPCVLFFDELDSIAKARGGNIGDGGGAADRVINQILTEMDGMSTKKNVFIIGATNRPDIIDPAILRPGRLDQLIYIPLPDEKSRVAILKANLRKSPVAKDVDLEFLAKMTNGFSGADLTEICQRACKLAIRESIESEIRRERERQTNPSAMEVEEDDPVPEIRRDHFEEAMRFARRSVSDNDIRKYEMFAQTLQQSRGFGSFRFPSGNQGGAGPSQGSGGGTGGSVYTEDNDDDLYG

[4] = biological target: T1, Transitional endoplasmic reticulum ATPase; assay: Binding affinity to recombinant human full length Avi-tagged p97 (1 to 806 residues) expressed in Escherichia coli Rosetta 2(DE3) assessed as binding constant by SPR analysis
Target sequence in this assay (P55072 2-806 limits assumed): as above

[5] = Aqueous solubility of compound at pH 7; assay type: physicochemical; settings: buffer
Summary of the method: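 Aqueous solubility determined in PBS at pH 7.4.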

[6] = biological target: T1, Transitional endoplasmic reticulum ATPase; assay: Binding affinity to recombinant human full length N-terminal Avi-tagged p97 ND1 domain (1 to 458 residues) expressed in Escherichia coli Rosetta 2(DE3) assessed as binding constant by SPR analysis
Target sequence in this assay (P55072 2-806 limits assumed): as above

[7] = biological target: T1, Transitional endoplasmic reticulum ATPase; assay: Inhibition of recombinant human full length Avi-tagged p97 (1 to 806 residues) expressed in Escherichia coli Rosetta 2(DE3) using 5 uM ATP as substrate incubated for 90 mins by ADP-glo assay
Summary of the method: (§2)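 ATP-dependence of inhibition assessed by determining IC50 at three ATP levels (5, 20 and 100 μM) in the ADP-Glo p97 ATPase assay. Inhibition mode was assigned from the shift in IC50 with increasing ATP.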
Target sequence in this assay (P55072 whole entry, the tested form may be a part): as the sequence (P55072 whole entry, the tested form may be a part) above

[8] = Metabolic stability in human microsomes assessed as half life; assay type: ADME, Microsome
[9] = biological target: T1, Transitional endoplasmic reticulum ATPase; assay: Competitive inhibition of recombinant human full length Avi-tagged p97 (1 to 806 residues) expressed in Escherichia coli Rosetta 2(DE3) using 20 uM ATP as substrate incubated for 90 mins by ADP-glo assay based Michaelis-Menten plot analysis
Target sequence in this assay (P55072 whole entry, the tested form may be a part): as above

[10] = Apparent permeability across basolateral to apical side in MDCK cells; assay type: ADME, cell-based, Canis lupus familiaris; settings: dog
Summary of the method: (§3)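 Bidirectional permeability measured across MDCK cell monolayers, reported as apparent permeability (Papp) in cm/s for each direction.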

[11] = Metabolic stability in mouse microsomes assessed as half life; assay type: ADME, Microsome
[12] = Apparent permeability across apical to basolateral side in MDCK cells; assay type: ADME, cell-based, Canis lupus familiaris; settings: dog; summary of the method: as §3
[13] = biological target: T1, Transitional endoplasmic reticulum ATPase; assay: Uncompetitive inhibition of recombinant human full length Avi-tagged p97 (1 to 806 residues) expressed in Escherichia coli Rosetta 2(DE3) using 20 uM ATP as substrate incubated for 90 mins by ADP-glo assay based Michaelis-Menten plot analysis; summary of the method: as §2
Target sequence in this assay (P55072 whole entry, the tested form may be a part): as above

SMILES: CCc1cc2cc(NC(=O)c3nccnc3N)ccc2[nH]1
IC50 [1]: 13 µM

SMILES: Cc1cc2cc(NC(=O)c3nccnc3N)ccc2n1C
IC50 [1]: > 50 µM

SMILES: Nc1nccnc1C(=O)Nc1ccc2[nH]ccc2c1
IC50 [2]: > 50 µM

SMILES: Cc1cc2cc(NC(=O)c3ncccc3N)ccc2[nH]1
IC50 [2]: > 50 µM

Further lines, results first:

IC50 [2]: > 50 µM
SMILES: Cc1cc2cc(NC(=O)c3cnccn3)ccc2[nH]1

IC50 [2]: > 50 µM
SMILES: Cc1[nH]c2ccc(NC(=O)c3nccnc3N)cc2c1C

Activity [3]: Active
Kdiss [4]: 9.1 µM
IC50 [1]: 3.5 µM
solubility [5]: 56 µM (≈ 15 µg/mL)
Activity [6]: inactive
IC50 [2]: 11.5 µM
IC50 [7]: 26 µM
SMILES: Cc1cc2cc(NC(=O)c3nccnc3N)ccc2[nH]1

half-life [8]: > 60 min
Ki [9]: 3.5 µM
Papp B→A [10]: 46 ×10⁻⁶ cm/s
IC50 [1]: 0.5 µM
solubility [5]: 330 µM (≈ 87.9 µg/mL)
half-life [11]: 5 min
Papp A→B [12]: 71 ×10⁻⁶ cm/s
IC50 [2]: 2.6 µM
Ki [13]: 0.74 µM
SMILES: Cc1cc2cc(NC(=O)c3cccnc3N)ccc2[nH]1
